In ChEMBL document CHEMBL3734701, “Synthesis and antibacterial activity of 4″-O-(trans-β-arylacrylamido)carbamoyl azithromycin analogs” (2015):
≈ marks a conversion by molar mass, not a printed value.

Tests used:
Assay type in all cases: functional
Staphylococcus aureus [1] = assay: Antibacterial activity against methicillin-susceptible Staphylococcus aureus ATCC 29213 by broth microdilution method
Procedure, shortened: (§1)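 MICs measured in vitro by broth microdilution following NCCL recommendations, against a Gram-positive panel of sensitive and resistant strains. Azithromycin and clarithromycin were tested alongside as references.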

Streptococcus pneumoniae [2] = assay: Antibacterial activity against erythromycin-resistant Streptococcus pneumoniae B1 expressing ermB gene by broth microdilution method; procedure, shortened: as §1
Streptococcus pneumoniae [3] = assay: Potency index, ratio of EMA MIC to test compound MIC for erythromycin-resistant Streptococcus pneumoniae B1 expressing ermB gene
Streptococcus pneumoniae [4] = assay: Antibacterial activity against erythromycin-susceptible Streptococcus pneumoniae ATCC 49619 by broth microdilution method
Procedure, shortened: (§2)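 Broth microdilution MIC following the NCCL-recommended method. Panel of sensitive and resistant Gram-positive strains: S. pyogenes S2 (erythromycin-susceptible clinical isolate), S. aureus ATCC25923 and S. pneumoniae ATCC49619 (erythromycin-susceptible). Azithromycin and clarithromycin were run alongside as references.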

Streptococcus pneumoniae [5] = assay: Antibacterial activity against erythromycin-resistant Streptococcus pneumoniae A22072 expressing mefA gene by broth microdilution method; procedure, shortened: as §1
Streptococcus pneumoniae [6] = assay: Potency index, ratio of AZM MIC to test compound MIC for erythromycin-resistant Streptococcus pneumoniae B1 expressing ermB gene
Streptococcus pneumoniae [7] = assay: Antibacterial activity against erythromycin-resistant Streptococcus pneumoniae AB11 expressing ermB and mefA genes by broth microdilution method; procedure, shortened: as §1
Streptococcus pyogenes [8] = assay: Antibacterial activity against clinically isolated erythromycin-resistant Streptococcus pyogenes R2 by broth microdilution method; procedure, shortened: as §1
Streptococcus pyogenes [9] = assay: Antibacterial activity against clinically isolated erythromycin-susceptible Streptococcus pyogenes S2 by broth microdilution method; procedure, shortened: as §2
Staphylococcus aureus [10] = assay: Antibacterial activity against erythromycin-susceptible Staphylococcus aureus ATCC 25923 by broth microdilution method; procedure, shortened: as §2
Staphylococcus aureus [11] = assay: Antibacterial activity against clinically isolated penicillin-resistant Staphylococcus aureus by broth microdilution method
Procedure, shortened: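 Clinical penicillin-resistant S. aureus isolate, not further characterized, tested in a Gram-positive panel. MIC was measured by broth microdilution following NCCL recommendations, with azithromycin and clarithromycin as references.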

CC[C@@H]1OC(=O)[C@H](C)[C@@H](O[C@H]2C[C@@](C)(OC)[C@@H](OC(=O)NNC(=O)/C=C/c3cccs3)[C@H](C)O2)[C@@H](C)[C@@H](O[C@@H]2O[C@H](C)C[C@H](N(C)C)[C@H]2O)[C@](C)(O)C[C@@H](C)CN(C)[C@H](C)[C@@H](OC(=O)NCc2ccc(OC)cc2)[C@]1(C)O
MIC (Staphylococcus aureus [1]): 1 µg/mL (≈ 0.904 µM)
MIC (Streptococcus pneumoniae [2]): 0.5 µg/mL (≈ 0.452 µM)
Ratio (Streptococcus pneumoniae [3]): 256
MIC (Streptococcus pneumoniae [4]): 0.25 µg/mL (≈ 0.226 µM)
MIC (Streptococcus pneumoniae [5]): 0.03 µg/mL (≈ 0.0271 µM)
Ratio (Streptococcus pneumoniae [6]): 256
MIC (Streptococcus pneumoniae [7]): 1 µg/mL (≈ 0.904 µM)
MIC (Streptococcus pyogenes [8]): 32 µg/mL (≈ 28.9 µM)
MIC (Streptococcus pyogenes [9]): 0.25 µg/mL (≈ 0.226 µM)
MIC (Staphylococcus aureus [10]): 0.5 µg/mL (≈ 0.452 µM)
MIC (Staphylococcus aureus [11]): 2 µg/mL (≈ 1.81 µM)

CC[C@H]1OC(=O)[C@@H](C)[C@H](O[C@@H]2C[C@](C)(OC)[C@H](OC(=O)NNC(=O)/C=C/c3ccc(Br)cc3)[C@@H](C)O2)[C@H](C)[C@H](O[C@H]2O[C@@H](C)C[C@@H](N(C)C)[C@@H]2O)[C@@](C)(O)C[C@H](C)CN(C)[C@@H](C)[C@H](OC(=O)NCc2ccc(OC)cc2)[C@@]1(C)O
MIC (Staphylococcus aureus [1]): 2 µg/mL (≈ 1.7 µM)
MIC (Streptococcus pneumoniae [2]): 0.5 µg/mL (≈ 0.424 µM)
Ratio (Streptococcus pneumoniae [3]): 256
MIC (Streptococcus pneumoniae [4]): 0.25 µg/mL (≈ 0.212 µM)
MIC (Streptococcus pneumoniae [5]): 0.25 µg/mL (≈ 0.212 µM)
Ratio (Streptococcus pneumoniae [6]): 256
MIC (Streptococcus pneumoniae [7]): 1 µg/mL (≈ 0.848 µM)
MIC (Streptococcus pyogenes [8]): 16 µg/mL (≈ 13.6 µM)
MIC (Streptococcus pyogenes [9]): 0.5 µg/mL (≈ 0.424 µM)
MIC (Staphylococcus aureus [10]): 1 µg/mL (≈ 0.848 µM)
MIC (Staphylococcus aureus [11]): 2 µg/mL (≈ 1.7 µM)

CC[C@H]1OC(=O)[C@@H](C)[C@H](O[C@H]2C[C@@](C)(OC)[C@@H](OC(=O)NNC(=O)/C=C/c3ccccc3OC)[C@H](C)O2)[C@@H](C)[C@H](O[C@H]2O[C@@H](C)C[C@@H](N(C)C)[C@@H]2O)[C@@](C)(O)C[C@H](C)CN(C)[C@@H](C)[C@@H]2OC(=O)O[C@@]12C
MIC (Staphylococcus aureus [1]): 4 µg/mL (≈ 4.03 µM)
MIC (Streptococcus pneumoniae [2]): 4 µg/mL (≈ 4.03 µM)
MIC (Streptococcus pneumoniae [4]): 4 µg/mL (≈ 4.03 µM)
MIC (Streptococcus pneumoniae [5]): 0.25 µg/mL (≈ 0.252 µM)
MIC (Streptococcus pneumoniae [7]): 2 µg/mL (≈ 2.01 µM)
MIC (Streptococcus pyogenes [8]): 64 µg/mL (≈ 64.4 µM)
MIC (Streptococcus pyogenes [9]): 8 µg/mL (≈ 8.05 µM)
MIC (Staphylococcus aureus [10]): 2 µg/mL (≈ 2.01 µM)
MIC (Staphylococcus aureus [11]): 8 µg/mL (≈ 8.05 µM)

CC[C@H]1OC(=O)[C@@H](C)[C@H](O[C@@H]2C[C@](C)(OC)[C@H](OC(=O)NNC(=O)/C=C/c3ccc([N+](=O)[O-])cc3)[C@@H](C)O2)[C@H](C)[C@H](O[C@H]2O[C@@H](C)C[C@@H](N(C)C)[C@@H]2O)[C@@](C)(O)C[C@H](C)CN(C)[C@@H](C)[C@H](OC(=O)NCc2ccccc2)[C@@]1(C)O
MIC (Staphylococcus aureus [1]): 2 µg/mL (≈ 1.79 µM)
MIC (Streptococcus pneumoniae [2]): 4 µg/mL (≈ 3.59 µM)
MIC (Streptococcus pneumoniae [4]): 0.25 µg/mL (≈ 0.224 µM)
MIC (Streptococcus pneumoniae [5]): 0.12 µg/mL (≈ 0.108 µM)
MIC (Streptococcus pneumoniae [7]): 2 µg/mL (≈ 1.79 µM)
MIC (Streptococcus pyogenes [8]): 16 µg/mL (≈ 14.3 µM)
MIC (Streptococcus pyogenes [9]): 0.5 µg/mL (≈ 0.448 µM)
MIC (Staphylococcus aureus [10]): 0.5 µg/mL (≈ 0.448 µM)
MIC (Staphylococcus aureus [11]): 2 µg/mL (≈ 1.79 µM)

CC[C@H]1OC(=O)[C@@H](C)[C@H](O[C@H]2C[C@@](C)(OC)[C@@H](OC(=O)NNC(=O)/C=C/c3ccc(C#N)cc3)[C@H](C)O2)[C@@H](C)[C@H](O[C@H]2O[C@@H](C)C[C@@H](N(C)C)[C@@H]2O)[C@@](C)(O)C[C@H](C)CN(C)[C@@H](C)[C@@H]2OC(=O)O[C@@]12C
MIC (Staphylococcus aureus [1]): 8 µg/mL (≈ 8.1 µM)
MIC (Streptococcus pneumoniae [2]): 64 µg/mL (≈ 64.8 µM)
MIC (Streptococcus pneumoniae [4]): 16 µg/mL (≈ 16.2 µM)
MIC (Streptococcus pneumoniae [5]): 2 µg/mL (≈ 2.02 µM)
MIC (Streptococcus pneumoniae [7]): 64 µg/mL (≈ 64.8 µM)
MIC (Streptococcus pyogenes [8]): ≥ 128 µg/mL
MIC (Streptococcus pyogenes [9]): 0.5 µg/mL (≈ 0.506 µM)
MIC (Staphylococcus aureus [10]): 4 µg/mL (≈ 4.05 µM)
MIC (Staphylococcus aureus [11]): 8 µg/mL (≈ 8.1 µM)

CC[C@H]1OC(=O)[C@@H](C)[C@H](O[C@H]2C[C@@](C)(OC)[C@@H](OC(=O)NNC(=O)/C=C/c3ccco3)[C@H](C)O2)[C@@H](C)[C@H](O[C@H]2O[C@@H](C)C[C@@H](N(C)C)[C@@H]2O)[C@@](C)(O)C[C@H](C)CN(C)[C@@H](C)[C@@H]2OC(=O)O[C@@]12C
MIC (Staphylococcus aureus [1]): 8 µg/mL (≈ 8.39 µM)
MIC (Streptococcus pneumoniae [2]): 32 µg/mL (≈ 33.6 µM)
MIC (Streptococcus pneumoniae [4]): 8 µg/mL (≈ 8.39 µM)
MIC (Streptococcus pneumoniae [5]): 1 µg/mL (≈ 1.05 µM)
MIC (Streptococcus pneumoniae [7]): 16 µg/mL (≈ 16.8 µM)
MIC (Streptococcus pyogenes [8]): ≥ 128 µg/mL
MIC (Streptococcus pyogenes [9]): 0.25 µg/mL (≈ 0.262 µM)
MIC (Staphylococcus aureus [10]): 2 µg/mL (≈ 2.1 µM)
MIC (Staphylococcus aureus [11]): 4 µg/mL (≈ 4.2 µM)
